For series [1], the system named is B16. As to the kind of experiment: In vitro antitumor activity against murine melanoma cells (B16 melanoma cells). The series is classed as functional. The following applies: Mus musculus, read-out: ID50 (the source's name). In short, it runs like this: (§1)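 Cells grown in suspension culture and exposed to compound for 48 h. Compounds dissolved in Me₂SO-saline, with less than 1% Me₂SO in the final growth medium. ID50 is the concentration in ng/mL giving 50% growth inhibition. Values are the mean of three experiments; SD ranged from 8% to 10% of the mean.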

Series [2] deals with CCRF-CEM. As to the kind of experiment: In vitro antitumor activity against human leukemic lymphoblastic cells (CCRF-CEM). The format is functional. To be noted: read-out: ID50 (the source's name). An outline of the steps:
as §1

Series [3] is described as follows: The delta Tm value is a measure of a stabilization of the DNA helical structure as consequence of compound binding. The series is classed as ADME. An outline of the steps:
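Calf-thymus DNA at 5.0 × 10⁻⁵ M with drug at 2.5 × 10⁻⁵ M in 0.01 M phosphate buffer (pH 7) containing 10⁻⁵ M EDTA. Thermal denaturation curves were recorded. ΔTm is the Tm of the DNA–drug complex minus the Tm of DNA alone.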

The source of these data is ChEMBL document CHEMBL1124083, “Synthesis and biological properties of actinomycin D chromophoric analogues substituted at carbon 7 with aziridine and cyclopropyl functions” (J Med Chem, 1988).

Structures are written as SMILES. ≈ marks a conversion by molar mass, not a printed value. *1 amine or outer side, *2 acyl side, *3 side chain or, on linkers, in order; H or OH if unused. Where a SMILES comes first, the peptide text is derived from it. Bridges are numbered along the chain shown (N, C = ends). Roman numbers before positions name the chains, in order. [ ]: non-standard residue; d: D form. Actinocin(9to1) = Cc1c2oc3c(C)ccc(C(=O)[*:1])c3nc-2c(C(=O)[*:2])c(N)c1=O; NMeV = CN[C@H](C(=O)O)C(C)C; Sar = CNCC(=O)O

Regarding `Cc1c2oc3c(C)c(OCC4CN4)cc(C(=O)N[C@@H]4C(=O)N[C@H](C(C)C)C(=O)N5CCC[C@H]5C(=O)N(C)CC(=O)N(C)[C@@H](C(C)C)C(=O)O[C@@H]4C)c3nc-2c(C(=O)N[C@@H]2C(=O)N[C@H](C(C)C)C(=O)N3CCC[C@H]3C(=O)N(C)CC(=O)N(C)[C@@H](C(C)C)C(=O)O[C@@H]2C)c(N)c1=O` (some centres not stated), the results for the IC50 in series [1] and in series [2] were 0.11 µg/mL (≈ 0.0829 µM) and 0.076 µg/mL (≈ 0.0573 µM), respectively. Also, the “Delta Tm” value in series [3] is listed as 2.8 C.

Consider `Cc1c2oc3c(C)c(OCC4CC4)cc(C(=O)N[C@@H]4C(=O)N[C@H](C(C)C)C(=O)N5CCC[C@H]5C(=O)N(C)CC(=O)N(C)[C@@H](C(C)C)C(=O)O[C@@H]4C)c3nc-2c(C(=O)N[C@@H]2C(=O)N[C@H](C(C)C)C(=O)N3CCC[C@H]3C(=O)N(C)CC(=O)N(C)[C@@H](C(C)C)C(=O)O[C@@H]2C)c(N)c1=O`, for which the results for the IC50 in series [1] and in series [2] were 0.038 µg/mL (≈ 0.0287 µM) and 0.055 µg/mL (≈ 0.0415 µM), respectively. Besides, in series [3], the “Delta Tm” value was -0.6 C.

As to `Cc1c2oc3c(C)c(OCC(C)N)cc(C(=O)N[C@@H]4C(=O)N[C@H](C(C)C)C(=O)N5CCC[C@H]5C(=O)N(C)CC(=O)N(C)[C@@H](C(C)C)C(=O)O[C@@H]4C)c3nc-2c(C(=O)N[C@@H]2C(=O)N[C@H](C(C)C)C(=O)N3CCC[C@H]3C(=O)N(C)CC(=O)N(C)[C@@H](C(C)C)C(=O)O[C@@H]2C)c(N)c1=O` (some centres not stated), the IC50 in series [1] is 0.055 µg/mL (≈ 0.0414 µM); in series [2] it was 0.06 µg/mL (≈ 0.0452 µM). The “Delta Tm” value in series [3] was 4.8 C.

Take `Cc1c2oc3c(C)c(OCCNCCO)cc(C(=O)N[C@@H]4C(=O)N[C@H](C(C)C)C(=O)N5CCC[C@H]5C(=O)N(C)CC(=O)N(C)[C@@H](C(C)C)C(=O)O[C@@H]4C)c3nc-2c(C(=O)N[C@@H]2C(=O)N[C@H](C(C)C)C(=O)N3CCC[C@H]3C(=O)N(C)CC(=O)N(C)[C@@H](C(C)C)C(=O)O[C@@H]2C)c(N)c1=O`: in series [2], the IC50 was determined as 0.5 µg/mL (≈ 0.368 µM). Moreover, the “Delta Tm” value in series [3] is listed as 1.9 C.

With `Cc1c2oc3c(C)c(OCCN4CC4)cc(C(=O)N[C@@H]4C(=O)N[C@H](C(C)C)C(=O)N5CCC[C@H]5C(=O)N(C)CC(=O)N(C)[C@@H](C(C)C)C(=O)O[C@@H]4C)c3nc-2c(C(=O)N[C@@H]2C(=O)N[C@H](C(C)C)C(=O)N3CCC[C@H]3C(=O)N(C)CC(=O)N(C)[C@@H](C(C)C)C(=O)O[C@@H]2C)c(N)c1=O`, the IC50 in series [1] is 0.14 µg/mL (≈ 0.104 µM); in series [2] it was 0.3 µg/mL (≈ 0.224 µM). In series [3], the “Delta Tm” value was 1.8 C.

With `Cc1c2oc3c(C)ccc(C(=O)N[C@@H]4C(=O)N[C@H](C(C)C)C(=O)N5CCC[C@H]5C(=O)N(C)CC(=O)N(C)[C@@H](C(C)C)C(=O)O[C@@H]4C)c3nc-2c(C(=O)N[C@@H]2C(=O)N[C@H](C(C)C)C(=O)N3CCC[C@H]3C(=O)N(C)CC(=O)N(C)[C@@H](C(C)C)C(=O)O[C@@H]2C)c(N)c1=O` [DACTINOMYCIN] (I: T[dV]P[Sar][NMeV] / II: T[dV]P[Sar][NMeV]; ester I:1-I:C, II:1-II:C; linker I:N-II:N via Actinocin(9to1)), the IC50 stood at 0.0033 µg/mL (≈ 0.00263 µM) in series [1] and 0.013 µg/mL (≈ 0.0104 µM) in series [2]. Further, the “Delta Tm” value in series [3] was 8 C.
